Results: ChEMBL document CHEMBL1125001, “Selective inhibition of urokinase by substituted phenylguanidines: quantitative structure-activity relationship analyses” (J Med Chem, 1990)

Legend:
[1] = target: Plasma kallikrein (Homo sapiens) (UniProt P03952); test: Inhibition against human plasma Kallikrein at 2 mM; format: cell-free
Procedure, shortened: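 Human plasma kallikrein in 50 mM Tris/HCl, 100 mM NaCl, pH 8.44, with H-D-Pro-Phe-Arg-p-nitroanilide (S-2302) as chromogenic substrate. Percent inhibition was taken at 2.0 mM inhibitor against 0.1 mM S-2302 (Km = 0.604 mM).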

[2] = target: T1, Tissue-type plasminogen activator (Homo sapiens, UniProt P00750); test: Inhibition against Tissue plasminogen activator at 1 mM
Procedure, shortened: (§1)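 Tissue-type plasminogen activator assayed by chromogenic amidolysis of H-D-Ile-Pro-Arg-p-nitroanilide (S-2288) in 0.2 M Tris/AcOH, pH 8.00. Percent inhibition was measured at 1.0 mM inhibitor against 0.3 mM S-2288 (Km = 0.673 mM). Separate Ki work used 0.1–0.9 mM S-2288.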
Target sequence in this assay (P00750 36-562 limits assumed): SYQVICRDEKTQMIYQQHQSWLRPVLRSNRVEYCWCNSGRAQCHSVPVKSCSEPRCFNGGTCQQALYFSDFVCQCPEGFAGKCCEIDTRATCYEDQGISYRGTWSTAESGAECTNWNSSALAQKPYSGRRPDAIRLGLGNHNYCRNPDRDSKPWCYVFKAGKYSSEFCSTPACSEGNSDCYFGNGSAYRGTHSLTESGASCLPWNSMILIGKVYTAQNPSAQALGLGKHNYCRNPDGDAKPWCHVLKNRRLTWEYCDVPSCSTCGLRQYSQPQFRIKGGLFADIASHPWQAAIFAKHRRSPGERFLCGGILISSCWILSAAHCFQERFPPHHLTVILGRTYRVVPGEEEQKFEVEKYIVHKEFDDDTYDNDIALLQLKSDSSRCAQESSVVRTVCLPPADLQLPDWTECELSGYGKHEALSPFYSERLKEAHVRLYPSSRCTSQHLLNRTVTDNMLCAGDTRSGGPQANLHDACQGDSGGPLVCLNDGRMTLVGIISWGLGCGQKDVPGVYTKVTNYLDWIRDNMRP

[3] = target: Prothrombin (Homo sapiens) (UniProt P00734); test: Inhibition against human plasma thrombin at 1.0 mM; format: cell-free
Procedure, shortened: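 Highly purified human plasma thrombin in 0.2 M Tris/AcOH, pH 8.00, with H-D-Ile-Pro-Arg-p-nitroanilide (S-2288) as chromogenic substrate. Inhibition was measured at 1.0 mM inhibitor against 7.0 µM S-2288 (Km = 7.10 µM).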

[4] = target: T2, Urokinase-type plasminogen activator (Homo sapiens, UniProt P00749); test: log1/Ki value was calculated against Urokinase-type plasminogen activator; details: read-out: Log 1/Ki (converted)
Serine protease 1 [5] = target: T3, Serine protease 1 (Bos taurus, UniProt P00760); test: Inhibition against Trypsin
T3 sequence (P00760 whole entry): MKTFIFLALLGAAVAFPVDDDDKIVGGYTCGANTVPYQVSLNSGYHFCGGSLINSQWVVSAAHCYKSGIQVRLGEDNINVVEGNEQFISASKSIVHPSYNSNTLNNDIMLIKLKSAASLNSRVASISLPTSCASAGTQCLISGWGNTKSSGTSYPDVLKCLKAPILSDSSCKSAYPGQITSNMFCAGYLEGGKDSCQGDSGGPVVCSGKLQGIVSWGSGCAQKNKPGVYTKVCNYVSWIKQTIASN

Serine protease 1 [6] = target: T3, Serine protease 1; test: log1/Ki value was calculated against Trypsin; details: read-out: Log 1/Ki (converted)
[7] = target: T2, Urokinase-type plasminogen activator; test: Inhibition against Urokinase-type plasminogen activator
Plasminogen = Plasminogen (Homo sapiens, UniProt P00747); test: Inhibition against human plasmin was determined at 0.5 mM
Procedure, shortened: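 Human plasmin chromogenic amidolysis assay with substrate S-2251. Inhibition was measured at 0.5 mM inhibitor against 0.3 mM S-2251 (Km = 0.664 mM).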

[8] = target: T1, Tissue-type plasminogen activator; test: The compound was tested for its inhibition against Tissue plasminogen activator at 1 mM when assayed against 0.3 mM S-2288 (Km = 0.673 mM); procedure, shortened: as §1
Target sequence in this assay (P00750 whole entry): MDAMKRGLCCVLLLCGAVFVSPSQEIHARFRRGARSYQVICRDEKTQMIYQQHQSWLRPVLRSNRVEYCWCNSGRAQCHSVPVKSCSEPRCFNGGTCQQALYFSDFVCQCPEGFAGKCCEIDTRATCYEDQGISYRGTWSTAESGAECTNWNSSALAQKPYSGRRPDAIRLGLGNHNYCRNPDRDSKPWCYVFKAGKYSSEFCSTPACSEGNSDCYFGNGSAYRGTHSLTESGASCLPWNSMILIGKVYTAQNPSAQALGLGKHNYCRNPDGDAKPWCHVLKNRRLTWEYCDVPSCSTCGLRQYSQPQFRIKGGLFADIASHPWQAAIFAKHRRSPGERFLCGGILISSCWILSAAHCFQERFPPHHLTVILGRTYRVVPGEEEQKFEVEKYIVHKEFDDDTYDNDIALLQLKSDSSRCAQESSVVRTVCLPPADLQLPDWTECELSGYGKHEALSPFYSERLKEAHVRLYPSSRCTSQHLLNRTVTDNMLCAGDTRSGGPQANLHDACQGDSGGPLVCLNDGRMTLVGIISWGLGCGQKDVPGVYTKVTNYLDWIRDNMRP

Chain of Plasma kallikrein (Homo sapiens) (P03952 20-390 limits assumed): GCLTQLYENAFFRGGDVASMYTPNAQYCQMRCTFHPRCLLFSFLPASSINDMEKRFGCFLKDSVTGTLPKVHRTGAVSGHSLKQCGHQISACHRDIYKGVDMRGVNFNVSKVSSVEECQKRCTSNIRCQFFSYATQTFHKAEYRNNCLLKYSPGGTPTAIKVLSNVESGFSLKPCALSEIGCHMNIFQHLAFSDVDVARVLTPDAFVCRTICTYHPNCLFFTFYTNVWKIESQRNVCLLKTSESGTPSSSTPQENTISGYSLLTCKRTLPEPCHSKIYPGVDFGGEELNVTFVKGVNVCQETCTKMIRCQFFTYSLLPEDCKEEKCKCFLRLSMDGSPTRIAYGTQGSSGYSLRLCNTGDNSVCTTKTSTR
Chain of Plasma kallikrein (Homo sapiens) (P03952 391-638 limits assumed): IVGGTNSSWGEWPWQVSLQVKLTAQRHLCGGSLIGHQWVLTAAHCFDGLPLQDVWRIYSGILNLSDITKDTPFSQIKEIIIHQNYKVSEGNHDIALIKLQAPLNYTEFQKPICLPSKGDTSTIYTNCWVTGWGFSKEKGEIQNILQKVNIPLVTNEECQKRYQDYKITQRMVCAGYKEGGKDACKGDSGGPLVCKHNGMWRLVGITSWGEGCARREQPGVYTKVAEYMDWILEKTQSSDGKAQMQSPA
Chain of Plasminogen (P00747 97-580 limits assumed): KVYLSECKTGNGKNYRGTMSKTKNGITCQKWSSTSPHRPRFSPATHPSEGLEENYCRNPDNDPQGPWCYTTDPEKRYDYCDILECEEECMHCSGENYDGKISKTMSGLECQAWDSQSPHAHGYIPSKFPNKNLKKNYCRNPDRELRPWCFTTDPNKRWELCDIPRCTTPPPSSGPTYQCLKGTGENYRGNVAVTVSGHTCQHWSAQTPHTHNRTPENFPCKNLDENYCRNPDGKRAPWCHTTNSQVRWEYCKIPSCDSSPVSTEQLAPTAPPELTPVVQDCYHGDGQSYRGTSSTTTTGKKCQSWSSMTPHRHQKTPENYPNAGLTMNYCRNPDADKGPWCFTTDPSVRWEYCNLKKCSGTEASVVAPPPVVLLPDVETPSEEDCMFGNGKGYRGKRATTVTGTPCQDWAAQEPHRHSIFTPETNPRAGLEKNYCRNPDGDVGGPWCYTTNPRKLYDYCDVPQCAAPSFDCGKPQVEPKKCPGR
Chain of Plasminogen (P00747 581-810 limits assumed): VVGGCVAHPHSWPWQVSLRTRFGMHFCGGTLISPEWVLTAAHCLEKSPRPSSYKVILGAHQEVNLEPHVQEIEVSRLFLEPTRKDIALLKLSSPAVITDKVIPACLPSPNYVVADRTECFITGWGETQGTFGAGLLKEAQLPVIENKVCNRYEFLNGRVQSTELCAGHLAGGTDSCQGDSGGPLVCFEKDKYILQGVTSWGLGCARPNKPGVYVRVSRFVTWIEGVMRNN

Row | SMILES | inhibition [1] [%] | inhibition [2] [%] | inhibition [3] [%] | Ki [4] [µM] | Ki (Serine protease 1 [5]) [µM] | Ki (Serine protease 1 [6]) [µM] | Ki [7] [µM] | Ki (Plasminogen) [µM] | Ki [8] [µM]
1 | N=C(N)Nc1ccccc1Cl | < 30 | < 45 | < 10 |  |  |  |  |  | 
2 | CCc1ccc(NC(=N)N)cc1 | < 30 | < 45 | < 10 | 90.8 | 5770 | 5770 | 90.7 |  | 
3 | Cc1ccc(NC(=N)N)cc1 | < 30 | < 45 | < 10 | 15.6 | 318 | 318 | 15.6 |  | 
4 | N=C(N)Nc1cccc(Cl)c1 | < 30 | < 45 | < 10 |  |  |  |  |  | 
5 | COC(=O)c1ccc(NC(=N)N)cc1 | < 30 | < 45 | < 10 | 1450 | 652 | 652 | 1450 |  | 
6 | Cc1ccccc1NC(=N)N | < 30 | < 45 | < 10 | 259 | 3550 | 3550 | 259 |  | 
7 | N=C(N)Nc1ccc(F)cc1 | < 30 | < 45 | < 10 | 72.4 | 808 | 807 | 72.4 |  | 
8 | N=C(N)Nc1ccccc1[N+](=O)[O-] | < 30 | < 45 | < 10 |  |  |  |  |  | 
9 | NC(N)=Nc1ccccc1[N+](=O)[O-] |  |  |  | 54.3 | 133 | 133 | 54.3 |  | 
10 | N=C(N)Nc1ccc(/C=C/C(=O)O)cc1 |  | < 45 |  | 1320 | 4920 | 4920 | 1330 |  | 
11 | N=C(N)Nc1ccc(C(F)(F)F)cc1 | < 30 | < 45 | < 10 | 6.49 | 63.1 | 63.1 | 6.49 |  | 
12 | N=C(N)Nc1ccccc1 [PHENYLGUANIDINE] | < 30 |  | < 10 | 20.6 | 163 | 163 | 20.6 | 2610 | 733
13 | N=C(N)Nc1ccc([N+](=O)[O-])cc1 | < 30 |  | < 10 | 20.6 | 352 | 352 | 20.6 |  | 
14 | COc1ccc(NC(=N)N)cc1 | < 30 | < 45 | < 10 | 676 | 5890 | 5890 | 676 |  | 
15 | COc1ccccc1NC(=N)N | < 30 | < 45 | < 10 | 136 | 881 | 881 | 136 |  | 
16 | N=C(N)Nc1ccc(Br)cc1 | < 30 | < 45 | < 10 | 30.7 | 2780 | 2780 | 30.7 |  | 
17 | N=C(N)Nc1ccc(Cl)cc1 | < 30 | < 45 | < 10 | 6.07 | 120 | 120 | 6.07 |  | 
18 | N=C(N)Nc1ccc(C(=O)O)cc1 [4-GUANIDINO-BENZOIC ACID] | < 30 | < 45 | < 10 | 745 | 10000 | 10000 | 745 |  | 
19 | N=C(N)Nc1cccc(C(F)(F)F)c1 | < 30 | < 45 | < 10 |  |  |  |  |  | 
20 | N=C(N)Nc1ccccc1N | < 30 | < 45 | < 10 | 388 | 1180 | 1180 | 388 |  | 
21 | NC(N)=Nc1cccc(Cl)c1 |  |  |  | 61.7 | 1100 | 1100 | 61.8 |  | 
22 | NC(N)=Nc1cccc(C(F)(F)F)c1 |  |  |  | 419 | 10700 | 10700 | 419 |  | 
23 | NC(N)=Nc1ccccc1Cl |  |  |  | 103 | 898 | 897 | 103 |  | 
